In ChEMBL document CHEMBL1154217, “Antimalarial and cytotoxic depsidones from the fungus Chaetomium brasiliense” (J Nat Prod, 2009):
Converted amounts (≈) assume the structure as drawn. The source made the active and inactive calls. The calls are words filed in the database; no cut-off is given here.

How the values were obtained:
Candida albicans [1] = assay: Antifungal activity against Candida albicans by XTT assay; format: functional, organism-based
Outline: (§1)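 Clinical isolate of Candida albicans tested by an assay modified from the soluble formazan (XTT) method. Viable cells were quantified from XTT formazan absorbance at 450 nm. Amphotericin B served as the reference substance.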

Plasmodium falciparum [2] = assay: Antimalarial activity against multi drug-resistant Plasmodium falciparum K1 assessed as [3H]hypoxanthine uptake after 18 hrs by microculture radioisotope technique; format: functional, organism-based
Outline: (§2)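 Multidrug-resistant P. falciparum K1 was cultured by the Trager and Jensen method and tested in vitro by microculture radioisotope technique. Growth was read as [³H]-hypoxanthine uptake, and IC50 was taken as the concentration giving 50% reduction in parasite growth. Artemisinin served as the reference standard.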

[3] = Cytotoxicity against human KKU-M156 cells by MTT assay; format: functional, cell-based
[4] = Cytotoxicity against human KKU-M213 cells by MTT assay; format: functional, cell-based
[5] = Cytotoxicity against human KKU100 cells by MTT assay; format: functional, cell-based
[6] = Cytotoxicity against human KKU-M139 cells by MTT assay; format: functional, cell-based
[7] = Cytotoxicity against human BC1 cells by SRB assay; format: functional, cell-based
[8] = Cytotoxicity against human KKU-M214 cells by MTT assay; format: functional, cell-based
[9] = system: Mycobacterium tuberculosis; assay: Antimycobacterial activity against Mycobacterium tuberculosis H37Ra after 4 days by almar blue assay; format: functional; details: 96 h
Outline: (§3)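 M. tuberculosis H37Ra was tested by microplate Alamar Blue assay (MABA), with isoniazid and kanamycin sulfate as reference drugs.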

[10] = system: Mycobacterium tuberculosis; assay: Antimycobacterial activity against Mycobacterium tuberculosis H37Ra at > 50 ug/mL after 4 days by almar blue assay; format: functional, organism-based; outline: as §3
NCI-H187 = assay: Cytotoxicity against human NCI-H187 cells by SRB assay; format: functional, cell-based
KB [11] = assay: Cytotoxicity against human KB cells by SRB assay; format: functional, cell-based
Candida albicans [12] = assay: Antifungal activity against Candida albicans at > 50 ug/mL by XTT assay; format: functional, organism-based; outline: as §1
BC1 = assay: Cytotoxicity against human BC1 cells at > 50 ug/mL by SRB assay; format: functional, cell-based
Plasmodium falciparum [13] = assay: Antimalarial activity against multi drug-resistant Plasmodium falciparum K1 assessed as [3H]hypoxanthine uptake at > 50 ug/mL after 18 hrs by microculture radioisotope technique; format: functional, organism-based; outline: as §2
KB [14] = assay: Cytotoxicity against human KB cells at > 50 ug/mL by SRB assay; format: functional, cell-based

Q: For C[C@@H]1[C@H](O)[C@@H](C)/C=C/C=C/C=C/C=C/C=C/C=C/C=C/[C@H](O[C@@H]2O[C@H](C)[C@@H](O)[C@H](N)[C@@H]2O)C[C@@H]2O[C@](O)(C[C@@H](O)C[C@@H](O)[C@H](O)CC[C@@H](O)C[C@@H](O)CC(=O)O[C@H]1C)C[C@H](O)[C@H]2C(=O)O [AMPHOTERICIN B], which IC50 (Candida albicans [1]) is on record?
A: 0.034 mg/L (≈ 0.0368 µM)

Q: With C[C@@H]1CC[C@H]2[C@@H](C)C(=O)O[C@@H]3O[C@@]4(C)CC[C@@H]1[C@]32OO4 [ARTEMISININ] as the molecule, how does the IC50 (Plasmodium falciparum [2]) read?
A: 0.001 mg/L (≈ 0.00354 µM)

Q: For Cc1c2ccncc2c(C)c2c1[nH]c1ccccc12 [ELLIPTECINE], which IC50 [3] is on record?
A: 2.02 mg/L (≈ 8.2 µM)

Q: And the IC50 [4]?
A: 0.3 mg/L (≈ 1.22 µM)

Q: And the IC50 [5]?
A: 7.11 mg/L (≈ 28.9 µM)

Q: And the IC50 [6]?
A: 1.21 mg/L (≈ 4.91 µM)

Q: What about the IC50 [7] of the same molecule?
A: 0.26 mg/L (≈ 1.06 µM)

Q: And the IC50 [8]?
A: 0.21 mg/L (≈ 0.853 µM)

Q: Which MIC [9] does the source give for NNC(=O)c1ccncc1 [ISONIAZID] here?
A: 0.05 mg/L (≈ 0.365 µM)

Q: With NC[C@H]1O[C@H](O[C@H]2[C@H](O)[C@@H](O[C@H]3O[C@H](CO)[C@@H](O)[C@H](N)[C@H]3O)[C@H](N)C[C@@H]2N)[C@H](O)[C@@H](O)[C@@H]1O.O=S(=O)(O)O [KANAMYCIN SULFATE] as the molecule, how does the MIC [9] read?
A: 2.5 mg/L

Q: Which results are given for Cc1cc(O)c(C=O)c2c1C(=O)Oc1c(cc3c(c1C)C(=O)CC(C)(C)O3)O2 [MOLLICELLIN B]?
A: IC50 [3]: 15.7 mg/L (≈ 41 µM); Activity [10]: inactive; IC50 [4]: 6.94 mg/L (≈ 18.2 µM); IC50 [5]: 4.63 mg/L (≈ 12.1 µM); IC50 (NCI-H187): 14.7 mg/L (≈ 38.4 µM); IC50 (Plasmodium falciparum [2]): 4.7 mg/L (≈ 12.3 µM); IC50 [6]: 11.7 mg/L (≈ 30.5 µM); IC50 (KB [11]): 37.1 mg/L (≈ 97 µM); Activity (Candida albicans [12]): inactive; IC50 [8]: 4.5 mg/L (≈ 11.8 µM)

Q: Which IC50 [3] does the source give for COc1c(O)c2c(c(C)c1C(=O)C=C(C)C)Oc1c(C=O)c(O)cc(C)c1C(=O)O2 [MOLLICELLIN C] here?
A: 4.18 mg/L (≈ 10.1 µM)

Q: And the Activity [10]?
A: inactive

Q: And the IC50 [4]?
A: 3.2 mg/L (≈ 7.76 µM)

Q: And the IC50 (Candida albicans [1])?
A: 49.9 mg/L (≈ 121 µM)

Q: And the IC50 [5]?
A: 5.12 mg/L (≈ 12.4 µM)

Q: What about the IC50 (NCI-H187) of the same molecule?
A: 3.1 mg/L (≈ 7.52 µM)

Q: And the IC50 (Plasmodium falciparum [2])?
A: 9.1 mg/L (≈ 22.1 µM)

Q: What about the Activity (BC1) of the same molecule?
A: inactive

Q: And the IC50 [6]?
A: 2.51 mg/L (≈ 6.09 µM)

Q: What about the IC50 (KB [11]) of the same molecule?
A: 46.3 mg/L (≈ 112 µM)

Q: What about the IC50 [8] of the same molecule?
A: 3.35 mg/L (≈ 8.12 µM)

Q: For COc1c(O)c2c(c(C)c1C(=O)C=C(C)C)Oc1c(C=O)c(O)c(Cl)c(C)c1C(=O)O2 [MOLLICELLIN E], which IC50 [3] is on record?
A: 5.22 mg/L (≈ 11.7 µM)

Q: And the Activity [10]?
A: inactive

Q: What about the IC50 [4] of the same molecule?
A: 4.44 mg/L (≈ 9.94 µM)

Q: And the IC50 (Candida albicans [1])?
A: 39.7 mg/L (≈ 88.8 µM)

Q: What about the IC50 [5] of the same molecule?
A: 4.83 mg/L (≈ 10.8 µM)

Q: And the IC50 (NCI-H187)?
A: 1 mg/L (≈ 2.24 µM)

Q: What about the IC50 (Plasmodium falciparum [2]) of the same molecule?
A: 3.2 mg/L (≈ 7.16 µM)

Q: And the IC50 [6]?
A: 5.03 mg/L (≈ 11.3 µM)

Q: What about the IC50 [8] of the same molecule?
A: 7.81 mg/L (≈ 17.5 µM)

Q: What does the source list for Cc1c2c(c(O)c3c1C(=O)CC(C)(C)O3)OC(=O)c1c(C)c(Cl)c(O)c(C=O)c1O2 [MOLLICELLIN F]?
A: IC50 [3]: 5.36 mg/L (≈ 12.4 µM); Activity (Plasmodium falciparum [13]): inactive; Activity [10]: inactive; IC50 [4]: 4.98 mg/L (≈ 11.5 µM); IC50 [5]: 5.21 mg/L (≈ 12 µM); IC50 (NCI-H187): 13.1 mg/L (≈ 30.3 µM); IC50 [6]: 5.21 mg/L (≈ 12 µM); IC50 (KB [11]): 37.9 mg/L (≈ 87.6 µM); IC50 [8]: 4.4 mg/L (≈ 10.2 µM)

Q: With CC(C)=CCc1c(O)cc2c(c1C)OC(=O)c1c(C)cc(O)c(C=O)c1O2 [MOLLICELLIN H] as the molecule, how does the Activity [10] read?
A: inactive

Q: What about the IC50 (NCI-H187) of the same molecule?
A: 3.9 mg/L (≈ 10.6 µM)

Q: And the IC50 (KB [11])?
A: 16.6 mg/L (≈ 45.1 µM)

Q: What does the source list for CC(C)=CCc1c(O)cc2c(c1C)OC(=O)c1c(C)c(Cl)c(O)c(C=O)c1O2 [MOLLICELLIN J]?
A: Activity [10]: inactive; IC50 (NCI-H187): 23.3 mg/L (≈ 57.8 µM); IC50 (Plasmodium falciparum [2]): 4.9 mg/L (≈ 12.2 µM); IC50 (KB [11]): 29.1 mg/L (≈ 72.2 µM)

Q: Which IC50 [3] does the source give for COc1cc2c(c(C)c1C(=O)C=C(C)C)OC(=O)c1c(C)cc(O)c(C=O)c1O2 [MOLLICELLIN L] here?
A: 6.04 mg/L (≈ 15.2 µM)

Q: What about the Activity [10] of the same molecule?
A: inactive

Q: What about the IC50 [4] of the same molecule?
A: 13.2 mg/L (≈ 33.3 µM)

Q: What about the IC50 (NCI-H187) of the same molecule?
A: 9.5 mg/L (≈ 24 µM)

Q: And the IC50 (Plasmodium falciparum [2])?
A: 3.4 mg/L (≈ 8.58 µM)

Q: And the IC50 [6]?
A: 8.55 mg/L (≈ 21.6 µM)

Q: What about the IC50 (KB [11]) of the same molecule?
A: 33.9 mg/L (≈ 85.5 µM)

Q: What about the Activity (Candida albicans [12]) of the same molecule?
A: inactive

Q: What about the IC50 [8] of the same molecule?
A: 4.51 mg/L (≈ 11.4 µM)

Q: With Cc1c2c(cc3c1C(=O)CC(C)(C)O3)Oc1c(C=O)c(O)c(Cl)c(C)c1C(=O)O2 [MOLLICELLIN M] as the molecule, how does the Activity [10] read?
A: inactive

Q: And the IC50 [5]?
A: 6.28 mg/L (≈ 15.1 µM)

Q: And the IC50 (NCI-H187)?
A: 0.68 mg/L (≈ 1.63 µM)

Q: And the IC50 (Plasmodium falciparum [2])?
A: 2.9 mg/L (≈ 6.96 µM)

Q: And the Activity (BC1)?
A: inactive

Q: What about the Activity (KB [14]) of the same molecule?
A: inactive

Q: And the Activity (Candida albicans [12])?
A: inactive

Q: Which results are given for Cc1cc(O)c(C=O)c2c1C(=O)Oc1c(O)c3c(c(C)c1O2)C(=O)CC(C)(C)O3 [MOLLICELLIN N]?
A: IC50 [3]: 2.9 mg/L (≈ 7.28 µM); Activity (Plasmodium falciparum [13]): inactive; Activity [10]: inactive; IC50 [4]: 3 mg/L (≈ 7.53 µM); IC50 [5]: 6.46 mg/L (≈ 16.2 µM); IC50 (NCI-H187): 13.5 mg/L (≈ 33.9 µM); IC50 [6]: 4.34 mg/L (≈ 10.9 µM); IC50 (KB [11]): 25.9 mg/L (≈ 65 µM); Activity (Candida albicans [12]): inactive; IC50 [8]: 5.05 mg/L (≈ 12.7 µM)

Q: Which IC50 [3] does the source give for CC(C)=CC(=O)c1c(O)cc2c(c1C)OC(=O)c1c(C)cc(O)c(C=O)c1O2 [MOLLICELLINE K] here?
A: 6.65 mg/L (≈ 17.4 µM)

Q: What about the IC50 (Candida albicans [1]) of the same molecule?
A: 1.2 mg/L (≈ 3.14 µM)

Q: And the IC50 [5]?
A: 4.46 mg/L (≈ 11.7 µM)

Q: What about the IC50 (NCI-H187) of the same molecule?
A: 0.35 mg/L (≈ 0.915 µM)

Q: What about the IC50 (Plasmodium falciparum [2]) of the same molecule?
A: 1.2 mg/L (≈ 3.14 µM)

Q: What about the IC50 [6] of the same molecule?
A: 13.9 mg/L (≈ 36.5 µM)

Q: And the IC50 [7]?
A: 6.8 mg/L (≈ 17.8 µM)

Q: And the IC50 (KB [11])?
A: 1.9 mg/L (≈ 4.97 µM)

Q: What about the MIC [9] of the same molecule?
A: 12.5 mg/L (≈ 32.7 µM)

Q: And the IC50 [8]?
A: 4.92 mg/L (≈ 12.9 µM)
